From ChEMBL document CHEMBL1156621, “Synthesis and cellular effects of cycloterpenals: cyclohexadienal-based activators of neurite outgrowth” (2008)
In brackets after ≈: the same amount, converted by molar mass. Activity calls are given as the source filed them. The calls are words filed in the database; no cut-off is given here.

What was measured:
PC-12 [1] = assay: Induction of neurite outgrowth in rat PC12 cells assessed as neural extensions at 1 ug/mL after 5 days; format: functional, cell-based
Procedure, shortened: (§1)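 Rat PC12 cells (ATCC CRL 1721) grown on collagen Type IV in RPMI 1640 with 10% heat-inactivated horse serum and 5% FBS, 37 °C, 5% CO₂. Seeded at 10,000 cells/well in collagen IV 96-well plates and allowed to adhere 24 h before compound. Tested in duplicate at final 100, 10 and 1 μg/mL; absolute EtOH as control. Neurite outgrowth and intercellular connections scored visually over 2 weeks.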

Saccharomyces cerevisiae = assay: Antifungal activity against Saccharomyces cerevisiae after 16 hrs; format: functional
Bacillus subtilis = assay: Antibacterial activity against Bacillus subtilis after 16 hrs; format: functional
Escherichia coli = assay: Antibacterial activity against Escherichia coli after 16 hrs; format: functional
PC-12 [2] = assay: Induction of neurite outgrowth in rat PC12 cells at 1 ug/mL after 6 days; format: functional, cell-based; procedure, shortened: as §1
Jurkat = assay: Growth inhibition of human Jurkat T cells at 1 ug/mL after 24 hrs; format: functional, cell-based
Procedure, shortened: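 Cells kept in RPMI 1640 with 10% FBS at 37 °C, 5% CO₂. Harvested, counted and seeded at 200,000 cells/well (1 mL) in 48-well plates, then compound added. After 24 h incubation the cells were pelleted, washed in PBS and lysed. Lysate relative fluorescence measured on a fluorometer.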

PC-12 [3] = assay: Induction of neurite outgrowth in rat PC12 cells at 10 ug/mL after 7 days; format: functional, cell-based; procedure, shortened: as §1

| SMILES | MIC (Saccharomyces cerevisiae) | MIC (Bacillus subtilis) | MIC (Escherichia coli) | Activity (PC-12 [1]) | Activity (PC-12 [2]) | Activity (Jurkat) | Activity (PC-12 [3]) |
| --- | --- | --- | --- | --- | --- | --- | --- |
| Cc1ccc(C2=CC=C(C=O)C(C)(C)C2)o1 | > 100 µg/mL | > 100 µg/mL | > 100 µg/mL |  |  |  |  |
| CC1=CC=C(C=O)C(c2ccc(N(C)C)cc2)C1 (stereo unspecified) | > 100 µg/mL | > 100 µg/mL | > 100 µg/mL |  |  |  |  |
| CCCCCCC1=CC=C(C=O)C(C)(CCCCCC)C1 (stereo unspecified) | > 100 µg/mL | > 100 µg/mL | > 100 µg/mL |  |  |  |  |
| O=Cc1ccc(-c2ccccc2)cc1-c1ccc([N+](=O)[O-])cc1 | > 100 µg/mL | > 100 µg/mL | > 100 µg/mL |  |  |  |  |
| CN(C)c1ccc(C2CC(c3ccc(-c4ccccc4)cc3)=CC=C2C=O)cc1 (stereo unspecified) | > 100 µg/mL | > 100 µg/mL | > 100 µg/mL |  |  |  |  |
| CC(C)=CC[C@@H]1C(C)=CC=C(C=O)[C@H]1c1ccccc1 | > 100 µg/mL | > 100 µg/mL | > 100 µg/mL |  |  |  |  |
| Cc1ccc(C=O)c(-c2ccc(N(C)C)cc2)c1 | > 100 µg/mL | 10 µg/mL (≈ 41.8 µM) | > 100 µg/mL |  |  |  |  |
| CN(C)c1ccc(-c2cc(-c3ccc4c(c3)Cc3ccccc3-4)ccc2C=O)cc1 | > 100 µg/mL | > 100 µg/mL | > 100 µg/mL |  |  |  |  |
| CC1C(c2cccs2)=CC=C(C=O)C1c1ccc(N(C)C)cc1 (stereo unspecified) | > 100 µg/mL | > 100 µg/mL | > 100 µg/mL |  |  |  |  |
| CC1=C(/C=C/C(C)=C/C=C/c2ccc(C=O)c(-c3ccccc3)c2)C(C)(C)CCC1 | > 100 µg/mL | > 100 µg/mL | > 100 µg/mL |  |  |  |  |
| CC1=C(/C=C/C(C)=C/C=C/C2=CC=C(C=O)C(C)(/C=C/C=C(C)/C=C/C3=C(C)CCCC3(C)C)C2)C(C)(C)CCC1 (stereo unspecified) | > 100 µg/mL | > 100 µg/mL | > 100 µg/mL |  |  |  |  |
| O=CC1=CC=C(c2ccc(-c3ccccc3)cc2)CC1 | > 100 µg/mL | > 100 µg/mL | > 100 µg/mL |  |  |  |  |
| CC1=C(/C=C/C(C)=C/C=C/C2=CC=C(C=O)C(c3ccc(N(C)C)cc3)C2)C(C)(C)CCC1 (stereo unspecified) | > 100 µg/mL | > 100 µg/mL | > 100 µg/mL |  |  |  |  |
| O=CC1=CC=C(c2ccc(Cl)s2)CC1c1ccccc1 (stereo unspecified) | > 100 µg/mL | > 100 µg/mL | > 100 µg/mL |  |  |  |  |
| CC1C(c2cccs2)=CC=C(C=O)C1c1ccc([N+](=O)[O-])cc1 (stereo unspecified) | > 100 µg/mL | > 100 µg/mL | > 100 µg/mL |  |  |  |  |
| CN(C)c1ccc(C2CC(c3cccs3)=CC=C2C=O)cc1 (stereo unspecified) | > 100 µg/mL | > 100 µg/mL | > 100 µg/mL |  |  |  |  |
| CCCCC[C@H]1C(C)=CC=C(C=O)[C@H]1c1ccccc1 | > 100 µg/mL | > 100 µg/mL | > 100 µg/mL |  |  |  |  |
| CC1CC(c2cccs2)=CC=C1C=O (stereo unspecified) | > 100 µg/mL | > 100 µg/mL | > 100 µg/mL |  |  |  |  |
| CCC1(c2cccs2)C(C=O)=CC=C(c2cccs2)C1C (stereo unspecified) | > 100 µg/mL | > 100 µg/mL | > 100 µg/mL |  |  |  |  |
| O=CC1=CC=C(c2cccs2)CC1c1ccccc1 (stereo unspecified) | > 100 µg/mL | > 100 µg/mL | > 100 µg/mL |  |  |  |  |
| O=CC1=CC=C(c2ccc3c(c2)Cc2ccccc2-3)CC1c1ccc([N+](=O)[O-])cc1 (stereo unspecified) | > 100 µg/mL | > 100 µg/mL | > 100 µg/mL |  |  | Active |  |
| CN(C)c1ccc(-c2cc(-c3ccc(-c4ccccc4)cc3)ccc2C=O)cc1 | > 100 µg/mL | > 100 µg/mL | > 100 µg/mL |  |  |  |  |

Now from value to molecule, other results behind:

| MIC (Saccharomyces cerevisiae) | MIC (Bacillus subtilis) | MIC (Escherichia coli) | SMILES | Activity (PC-12 [1]) | Activity (PC-12 [2]) | Activity (Jurkat) | Activity (PC-12 [3]) |
| --- | --- | --- | --- | --- | --- | --- | --- |
| > 100 µg/mL | > 100 µg/mL | > 100 µg/mL | Cc1ccc(C2(C)CC(c3ccc(-c4ccccc4)cc3)=CC=C2C=O)o1 (stereo unspecified) | Active | Active | Active |  |
| > 100 µg/mL | > 100 µg/mL | > 100 µg/mL | CN(C)c1ccc(C2CC(c3ccc4ccccc4c3)=CC=C2C=O)cc1 (stereo unspecified) |  |  |  | Active |
| > 100 µg/mL | > 100 µg/mL | > 100 µg/mL | O=CC1=CC=C(c2ccc(-c3ccccc3)cc2)CC1c1ccc([N+](=O)[O-])cc1 (stereo unspecified) |  |  | Active |  |
| > 100 µg/mL | > 100 µg/mL | > 100 µg/mL | CN(C)c1ccc(C2CC(c3ccc(Cl)s3)=CC=C2C=O)cc1 (stereo unspecified) |  |  | Active |  |
| > 100 µg/mL | > 100 µg/mL | > 100 µg/mL | CN(C)c1ccc(-c2cc(-c3ccccc3)ccc2C=O)cc1 |  |  |  |  |
| > 100 µg/mL | > 100 µg/mL | > 100 µg/mL | Cc1ccc(C2=CC=C(C=O)C(c3ccc(N(C)C)cc3)C2)o1 (stereo unspecified) |  |  |  |  |
| > 100 µg/mL | > 100 µg/mL | > 100 µg/mL | CC1(c2ccccc2)CC(c2ccccc2)=CC=C1C=O (stereo unspecified) |  |  |  |  |
| > 100 µg/mL | > 100 µg/mL | > 100 µg/mL | O=CC1=CC=C(c2ccc3ccccc3c2)CC1c1ccccc1 (stereo unspecified) |  |  |  |  |
| > 100 µg/mL | > 100 µg/mL | > 100 µg/mL | CN(C)c1ccc(C2CC(c3ccccc3)=CC=C2C=O)cc1 (stereo unspecified) |  |  |  |  |
| > 100 µg/mL | > 100 µg/mL | > 100 µg/mL | O=CC1=CC=C(c2ccccc2)CC1c1ccc([N+](=O)[O-])cc1 (stereo unspecified) |  |  |  |  |
| > 100 µg/mL | > 100 µg/mL | > 100 µg/mL | CC(C)=CCC/C(C)=C/C[C@H]1C(C)=CC=C(C=O)[C@H]1c1ccc([N+](=O)[O-])cc1 |  |  |  |  |
